Laboratory results as given in ChEMBL document CHEMBL1287802, “Convergent synthesis of fluorescence-labeled probes of Annonaceous acetogenins and visualization of their cell distribution” (Bioorg Med Chem, 2010).

What was measured:
Assay type in all cases: functional
ACHN = test: Growth inhibition of human ACHN cells after 48 hrs by sulforhodamine B assay
Summary of the method: (§1)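 Tested in the JFCR39 panel of 39 human cancer cell lines. Cells were exposed to compound for 48 h, and growth was measured as the change in total cellular protein by sulforhodamine B colorimetry. GI50 (molar concentration for 50% growth inhibition) was calculated by a previously reported method. Fingerprints were plotted as log differences of each line's GI50 from the panel mean.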

NCI-H23 = test: Growth inhibition of human NCI-H23 cells after 48 hrs by sulforhodamine B assay; conditions: NCI-H23, 48 h; summary of the method: as §1
SF-539 = test: Growth inhibition of human SF539 cells after 48 hrs by sulforhodamine B assay; conditions: SF-539, 48 h; summary of the method: as §1
OVCAR-3 = test: Growth inhibition of human OVCAR-3 cells after 48 hrs by sulforhodamine B assay; conditions: OVCAR-3, 48 h; summary of the method: as §1
[1] = Growth inhibition of human RXF631L cells after 48 hrs by sulforhodamine B assay; conditions: RXF 631, 48 h; summary of the method: as §1
[2] = Growth inhibition of human BSY1 cells after 48 hrs by sulforhodamine B assay; conditions: BSY-1, 48 h; summary of the method: as §1
NCI-H460 = test: Growth inhibition of human NCI-H460 cells after 48 hrs by sulforhodamine B assay; conditions: NCI-H460, 48 h; summary of the method: as §1
SNB-75 = test: Growth inhibition of human SNB75 cells after 48 hrs by sulforhodamine B assay; conditions: SNB-75, 48 h; summary of the method: as §1
PC-3 = test: Growth inhibition of human PC3 cells after 48 hrs by sulforhodamine B assay; conditions: PC-3, 48 h; summary of the method: as §1
SK-OV-3 = test: Growth inhibition of human SKOV3 cells after 48 hrs by sulforhodamine B assay; conditions: SK-OV-3, 48 h; summary of the method: as §1
MKN-7 = test: Growth inhibition of human MKN7 cells after 48 hrs by sulforhodamine B assay; conditions: MKN-7, 48 h; summary of the method: as §1
OVCAR-4 = test: Growth inhibition of human OVCAR4 cells after 48 hrs by sulforhodamine B assay; conditions: OVCAR-4, 48 h; summary of the method: as §1
NCI-H522 = test: Growth inhibition of human NCI-H522 cells after 48 hrs by sulforhodamine B assay; conditions: NCI-H522, 48 h; summary of the method: as §1
HCT-15 = test: Growth inhibition of human HCT15 cells after 48 hrs by sulforhodamine B assay; conditions: HCT-15, 48 h; summary of the method: as §1
MKN-45 = test: Growth inhibition of human MKN45 cells after 48 hrs by sulforhodamine B assay; conditions: MKN-45, 48 h; summary of the method: as §1
DU-145 = test: Growth inhibition of human DU145 cells after 48 hrs by sulforhodamine B assay; conditions: DU-145, 48 h, read-out: pGI50 (converted); summary of the method: as §1
NCI-H226 = test: Growth inhibition of human NCI-H226 cells after 48 hrs by sulforhodamine B assay; conditions: NCI-H226, 48 h; summary of the method: as §1
MCF7 = test: Growth inhibition of human MCF7 cells after 48 hrs by sulforhodamine B assay; conditions: MCF7, 48 h; summary of the method: as §1
DMS-273 = test: Growth inhibition of human DMS273 cells after 48 hrs by sulforhodamine B assay; conditions: DMS-273, 48 h; summary of the method: as §1
St-4 = test: Growth inhibition of human St-4 cells after 48 hrs by sulforhodamine B assay; conditions: St-4, 48 h; summary of the method: as §1
MKN-28 = test: Growth inhibition of human MKN28 cells after 48 hrs by sulforhodamine B assay; conditions: MKN-28, 48 h; summary of the method: as §1
HCC 2998 = test: Growth inhibition of human HCC2998 cells after 48 hrs by sulforhodamine B assay; conditions: HCC 2998, 48 h, read-out: pGI50 (converted); summary of the method: as §1
U-251 = test: Growth inhibition of human U251 cells after 48 hrs by sulforhodamine B assay; conditions: U-251, 48 h; summary of the method: as §1
[3] = Growth inhibition of human HBC5 cells after 48 hrs by sulforhodamine B assay; conditions: HBC5, 48 h; summary of the method: as §1
OVCAR-5 = test: Growth inhibition of human OVCAR5 cells after 48 hrs by sulforhodamine B assay; conditions: OVCAR-5, 48 h; summary of the method: as §1
HCT-116 = test: Growth inhibition of human HCT116 cells after 48 hrs by sulforhodamine B assay; conditions: HCT-116, 48 h; summary of the method: as §1
A549 = test: Growth inhibition of human A549 cells after 48 hrs by sulforhodamine B assay; conditions: A549, 48 h; summary of the method: as §1
[4] = Growth inhibition of human HBC4 cells after 48 hrs by sulforhodamine B assay; conditions: HBC4, 48 h; summary of the method: as §1
[5] = Growth inhibition of human MDA-MB-23 cells after 48 hrs by sulforhodamine B assay; conditions: MDA-MB-23, 48 h, read-out: pGI50 (converted); summary of the method: as §1
OVCAR-8 = test: Growth inhibition of human OVCAR8 cells after 48 hrs by sulforhodamine B assay; conditions: OVCAR-8, 48 h; summary of the method: as §1
HT-29 = test: Growth inhibition of human HT-29 cells after 48 hrs by sulforhodamine B assay; conditions: HT-29, 48 h; summary of the method: as §1
SF-268 = test: Growth inhibition of human SF268 cells after 48 hrs by sulforhodamine B assay; conditions: SF-268, 48 h; summary of the method: as §1
DMS-114 = test: Growth inhibition of human DMS114 cells after 48 hrs by sulforhodamine B assay; conditions: DMS-114, 48 h; summary of the method: as §1
LOX IMVI = test: Growth inhibition of human LOXIMVI cells after 48 hrs by sulforhodamine B assay; summary of the method: as §1
[6] = Growth inhibition of human MKN1 cells after 48 hrs by sulforhodamine B assay; conditions: MKN-1, 48 h; summary of the method: as §1
KM12 = test: Growth inhibition of human KM12 cells after 48 hrs by sulforhodamine B assay; conditions: KM12, 48 h; summary of the method: as §1
SNB-78 = test: Growth inhibition of human SNB78 cells after 48 hrs by sulforhodamine B assay; conditions: SNB-78, 48 h; summary of the method: as §1
SF-295 = test: Growth inhibition of human SF295 cells after 48 hrs by sulforhodamine B assay; conditions: SF-295, 48 h; summary of the method: as §1
MKN-74 = test: Growth inhibition of human MKN74 cells after 48 hrs by sulforhodamine B assay; conditions: MKN-74, 48 h; summary of the method: as §1

## CCCCCCCCCCCC[C@@H](O)[C@H]1CC[C@H]([C@H](O)CCCCCCCCCCCCC2=C[C@H](C)OC2=O)O1 [REL-SOLAMIN]
ACHN
  GI50: > 100 µM
NCI-H23
  GI50: 72.4 µM
SF-539
  GI50: > 100 µM
OVCAR-3
  GI50: > 100 µM
[1]
  GI50: > 100 µM
[2]
  GI50: > 100 µM
NCI-H460
  GI50: > 100 µM
SNB-75
  GI50: > 100 µM
PC-3
  GI50: > 100 µM
SK-OV-3
  GI50: > 100 µM
MKN-7
  GI50: 12.9 µM
OVCAR-4
  GI50: > 100 µM
NCI-H522
  GI50: 57.5 µM
HCT-15
  GI50: > 100 µM
MKN-45
  GI50: > 100 µM
DU-145
  GI50: > 100 µM
NCI-H226
  GI50: > 100 µM
MCF7
  GI50: 70.8 µM
DMS-273
  GI50: > 100 µM
St-4
  GI50: > 100 µM
MKN-28
  GI50: 14.1 µM
HCC 2998
  GI50: > 100 µM
U-251
  GI50: > 100 µM
[3]
  GI50: > 100 µM
OVCAR-5
  GI50: > 100 µM
HCT-116
  GI50: > 100 µM
A549
  GI50: > 100 µM
[4]
  GI50: > 100 µM
[5]
  GI50: > 100 µM
OVCAR-8
  GI50: > 100 µM
HT-29
  GI50: > 100 µM
SF-268
  GI50: > 100 µM
DMS-114
  GI50: 4.37 µM
LOX IMVI
  GI50: 29.5 µM
[6]
  GI50: > 100 µM
KM12
  GI50: > 100 µM
SNB-78
  GI50: > 100 µM
SF-295
  GI50: > 100 µM
MKN-74
  GI50: > 100 µM
